Measurements published in the EternaBench riboswitch data.

Tested on: MS2 coat protein
Assay: apparent Kd, MS2 coat protein; higher = weaker binding; RNA-MaP array; FMN 200 µM where present
In short: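 Binding was read on Illumina sequencing-chip clusters where stalled E. coli RNA polymerase had transcribed each design. A titration of SNAP-549-labelled MS2 coat protein began at 0.7 or 1.5 nM and doubled to 3 µM, once without ligand and once with constant ligand, in 100 mM Tris-HCl pH 7.5, 80 mM KCl, 4 mM MgCl2, BSA, DTT, yeast tRNA and Tween-20. The apparent Kd is the median of filtered per-cluster binding-curve fits, based on green signal normalised to red-channel RNA signal and control-cluster median Fmax.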

[1] = designed as: ON switch for flavin mononucleotide, no ligand
[2] = ligand present: flavin mononucleotide, designed as: ON switch for flavin mononucleotide
[3] = designed as: OFF switch for flavin mononucleotide, no ligand
[4] = ligand present: flavin mononucleotide, designed as: OFF switch for flavin mononucleotide

Row | Sequence | apparent Kd [1] [nM] | apparent Kd [2] [nM] | apparent Kd [3] [nM] | apparent Kd [4] [nM]
1 | AAAAAAAAAGUAUAGGAUAUCCGAGUGGUAACAUGAGGAUCACCCAUGUGAAGAAAGGAAGAUGAGGAGAAGGAUACAAAAAAAAA | 125 | 48.5 |  | 
2 | AAUAGUGGCGUAGGAUAUCUGCGUACAUGAGGAUCACCCAUGUCUCCCAGCCGCUGAGCUGGGACAGAGAAGGGCGACCGCAUA | 229 | 88.9 |  | 
3 | AUACAUGAGGAUCACCCAUGUUACAUGGCCUUGAUAGAUUGUAGAAGGAUGUUAUUAUUAAUUUCAUAGGAUAUACUAUUUAGU |  |  | 106 | 83.9
4 | UGUCGGAGCAGAGGAUAUUACAUGAGGAUCACCCAUGUAUGAACUAAUAGCUGGAAACAGCAAUGUAAGAAGGCUGCUCCGACA |  |  | 6.27 | 17.9
5 | UUCUGUGCCCAAAGUUAAAGCACAUGAGGAUCACCCAUGUGAAAGGAUAUGUGGCGUGUAACGUUAUAGAAGGUUCACAAACAA |  |  | 31.9 | 105
6 | UUUAAUCGAAACAUGAGGAUCACCCAUGUGUUGUAAUUAACAUAGGAUAUUUGUAUACUUUUAUAAAAGAAGGAUGAUAAUACU | 17.8 | 13 |  | 
7 | GCGGCUAGUGCAGGAUAUCGGCGCGUGUAGCGCCGAGAAGGGCACAUGAGGAUCACCCAUGUGAUCAAUCAAUGCUAAUGCCGC |  |  | 7.38 | 25.4
8 | AUCAGCUUGUCAGGAUAUGCGUGUCAACGAAAGUAGACAAUCUUAAUAACAUGAGGAUCACCCAUGUAGAAGGGACGAGCUGAU |  |  | 18.2 | 20.3
9 | UGGUUGGGAGGAUAUCCAAUAUAUGACAUGAGGAUCACCCAUGUUUCCACUCGUACCUCCGGAGAAGGCCCUUCCA |  |  | 23.1 | 22
10 | CACGAGUGAGGAUAUAGAGAGGUGAGGCUGAAGUCGCAUAUCUAGAAGGCACAUGAGGAUCACCCAUGUCCCUC |  |  | 481 | 503
11 | GCCUUAUCUGUCAGGAUAUACAAUAAAAUAAUUUUGUAGAAGGGACAUGAGGAUCACCCAUGUACAUUACAUUG |  |  | 58.3 | 257
12 | AAAAAAAAAACUCAGGAUAUAGAUUGUUGAACAUGAGGAUCACCCAUGUAGUGAAAAGCGAAAAACUAGAAGGGAGGAAAAAAAAA | 82.5 | 46 |  | 
13 | UCCUCGAUGUAGAAGGCCGCGUCCGGCUCACGCGGAGGAUAUACAUGAGGAUCACCCAUGUGUCUGUGGCUAAUAUGGUACGGA |  |  | 120 | 14.4
14 | CCAUUUCUGUAAGGAUAUAUAAACAUGACGAUACAUGAGGAUCACCCAUGUGUAGAAGGUACAAAUACAUAUAAUGCAAUGUUC |  |  | 14.8 | 13
15 | AAUGCCAACGAAGGAUAUACAAACAUGAGGAUCACCCAUGUGUCUUUCGUGUAACUGGAAUUCGGGUAGAAGGUCGUUGACAUA |  |  | 24.2 | 23.2
16 | GGUGGACAUGAGGAUCACCCAUGUGAGGAUAUCGGCUGGUGCGUGGUGGCUGGCAUCUCGAGAAGGCACAUAGU |  |  | 94.4 | 171
17 | AGGUACCAUGUUAGGAUAUCACUGACUAACGUCGCUGAGAAGGAACAUGAGGAUCACCCAUGUGCCGGGCUCUU |  |  | 20.9 | 50.8
18 | ACGUAUAGAGGAUAUACAGAAUAUUACAUGAGGAUCACCCAUGUUCUUCAAUGUAUAUUUGUAGAAGGCUAAUGAA |  |  | 60.7 | 281
19 | GGACGUCUCAUUAACAUGAGGAUCACCCAUGUCAAAAGACAUGAGGAUAUGGUUCCUAAUUGGAACCAGAAGGCAUGGACGUCC | 853 | 67.8 |  | 
20 | GGCCCGUAAGGAUAUAAUGCUCAGGUGAAAACCGAGCUCCGUUAGAAGGUACAUGAGGAUCACCCAUGUGAUCG |  |  | 107 | 124
21 | UAUAUUAUUAUAGGAUAUGGAUACGAUGCGUAUCCAGAAGGGUGAUUAUAAUAUAAUCUAUACAUGAGGAUCACCCAUGUUUAU | 303 | 73.9 |  | 
22 | CAAUUCGCACAGAAGGGUGACAUGAGGAUCACCCAUGUAGCGUGGCACUCAGGAGGAGCCACGCCACAGGAUAUGUGCGGGCAC | 33.4 | 33.8 |  | 
23 | GUAGCAUACAGAGGAUAUCUAAACCGGAAACGGACAUGAGGAUCACCCAUGUGGCGAAAGCCUAGGGAGAAGGCUGAAUGCUAC | 13.2 | 11.8 |  | 
24 | UCCCUUGCUGGAGGAUAUCGCACAUGAGGAUCACCCAUGUCGGCACUCGGGCGCAUCCUCUUGGACGAGAAGGCCAGGAGGUAC |  |  | 179 | 79.4
25 | AUUGUAGGAGGAUAUACAUGAGGAUCACCCAUGUCGUCCCAGGAGGACACCUUCCCAUGUAGAAGGCCUGGGAC |  |  | 31.4 | 19.3
26 | UGUCGGAGCAGAGGAUAUUACAUGAGGAUCACCCAUGUAUGAAGCAAUAGCUGGAAACAGCAAUGUAAGAAGGCUGCUCCGACA |  |  | 5.7 | 7
27 | GUGUAGCAAGGAUAUACAUGAGGAUCACCCAUGUGAAUAAGAUAGAAUAAGAUAAAGUGUAGAAGGUGCAGUGU |  |  | 39 | 34.4
28 | CCAUCAGCGAACGUAUCGGUUGGACAUGAGGAUCACCCAUGUAGAAGGACAGGAGUAUUACGGCUGUAGGAUAUACAUUUAGUG |  |  | 21.3 | 18

Row | Sequence | apparent Kd [1] [nM] | apparent Kd [2] [nM] | apparent Kd [3] [nM] | apparent Kd [4] [nM]
29 | GUGCAGGUAGGAUAUACGUGAGAGCCUUGUGGGCGUCUGGUACAUGAGGAUCACCCAUGUAGAAGGACCGGGCU |  |  | 21.3 | 77.5
30 | GUAUAUCACUAAGGAUAUCUGUAAUAUGUUGAAACAUGAGGAUCACCCAUGUUCAUGUAUUUAUAGGAGAAGGUAGAGAUAUAC | 4.34 | 4.15 |  | 
31 | UAAUCUCAGAUAGGAUAUAUAGGAUGAUUUAAGACCGAACAUGAGGAUCACCCAUGUGAUUAUUCGUAGAAGGAUCAAUGACCC | 122 | 114 |  | 
32 | CGUCGAAAGGCGGGUCCAUCACCACAUGAGGAUCACCCAUGUAAGGAUAUCGGACUCAGAAAGAGCGAGAAGGUACAUAGUUAA |  |  | 6.01 | 6.53
33 | UUAUACAUGAGGAUCUCCCAUGACAUGAGGAUCACCCAUGUGCAGGAUAUACGUGUUAUAAUAUAGUAGAAGGGCAGACUAUAU |  |  | 41.1 | 74.3
34 | UCGACCAGCGCCAGCCGAACAUGAGGAUCACCCAUGUACUCCAGAAGGCCGCCCAAGAACGGAGUGGAGGAUAUGGAGGUUCUC | 38 | 35.5 |  | 
35 | AUCGGCCCGUAGAAGGGUGACAUGAGGAUCACCCAUGUGCCGCGUGCAUUUAUGCCUCCGCGGCCACAGGAUAUACGGAGUUGA | 61 | 50 |  | 
36 | CGGUGACGUGUAGGAUAUGGCGCUGGGUUUUGGCCAGAAGGACAUGAGGAUCACCCAUGUGGUAGAGGGCUGGCGGCCGCCCGU |  |  |  | 108
37 | GGUUGACAUGAGGAUCACCCAUGUGAGGAUAUCGGCUGGUACGUGUUGGCUGGCAUCUCGAGAAGGCACAUAGG |  |  | 170 | 58.4
38 | GGACCGAGUGUGAGGAUAUGCUGGUCCUUGGAUCAGCAGAAGGCACAUGAGGAUCACCCAUGUGGUGUCGGUCC |  |  | 573 | 203
39 | CAGUGCUGUUGAGAGGAUAUGCGGUGAUGGACAUGAGGAUCACCCAUGUUAGCGACAGCGUUACGGCAGAAGGCUCUACCCACUG | 49.4 | 22.4 |  | 
40 | ACCACGUUAGCGAUAUGAUCGAGAGAUCAUGUCGCUAAUUUUAGAAGGACAUGAGGAUCACCCAUGUAGGAUAUGGGACGUGGA | 14.7 | 7.88 |  | 
41 | GCACUUACGUUAGGAUAUGUAUCGGAAAACGAUACAGAAGGAAUAUGGGAACAUGAGGAUCACCCAUGUUCCUGAGACAAGUGC | 46.5 | 26.4 |  | 
42 | UGAGCCUCGUGAGGAUAUACAUGAGGAUCACCCAUGUAAUAAAGUGAGCGGAGGAAACUCCGAAUGUAGAAGGCACGAGGCUCA |  |  | 26 | 186
43 | AGAUUUGUACAUGAGGAUCACCCAUGUUAAUAGGUGGUUGUCAGAAGGCAUUAAUAGAGUUUUAAUGAGGAUAUGAAUUUACAA | 1030 | 803 |  | 
44 | AAUUGACACGUAGGAUAUCGCUCUAAUUAAACACGAGAAGGACGUACAUGAGGAUCACCCAUGUUAAAUGGUGUAGAUAAGUUG |  |  | 172 | 479
45 | UUUAAGAAUGAAGGAUAUCUAAAAGUAAUCUUAAGAGAAGGUCAAUAGAACAUGAGGAUCACCCAUGUUAGAAUAGAUGGGUUU |  |  | 96.7 | 110
46 | CUUUUGUGAGGAUAUUAGUAGUAAAUAAAUAAAAUUAUUACUGAGAAGGUACAUGAGGAUCACCCAUGUUCCUC |  |  | 18.3 | 25.5
47 | AGAUAACACCAGAAGGACAUGAGGAUCACCCAUGUAGGAUAUGGGCAUCACUCGAGAAAGAUACGACCAAAGGGACACGCGGUC | 124 | 9.97 |  | 
48 | CUUUAUAAUACCUCAUGUACAUGAGGAUCACCCAUGUUAACUAAGGAUAUAUAUAAAUUAAUAAUGUAGAAGGUAGUACUAUUU |  |  | 17.3 | 14.8
49 | GCGCCAUCGUGAGAUGGCGUAACGACAUGAGGAUCACCCAUGUAGGAUAUCGAUUGCUUUGCAGUCGAGAAGGGCAAGGUAAGU |  |  | 30.7 | 38.1
50 | GAUAGGACAGAGAAGGACGUAGCUAGAGAUACUAGCAUAAAGGUCCAAACAUGAGGAUCACCCAUGUAGGAUAUCUGUCCUAUC |  |  | 6.47 | 6.92
51 | GCCAUCGUAUGAGGAUAUGGCACCGAAACGGUGCCAGAAGGCAUGUCAAUUGACAUGAGGAUCACCCAUGUAUUAUCGAUGGCA | 857 | 89 |  | 
52 | GCAAUAGCAUGAGGAUAUGUUGGAGUUUAGACAGCAGAAGGCAUGUCAUAAGACAUGAGGAUCACCCAUGUAGUUACAAUGGCA | 22.6 | 11.5 |  | 
53 | ACAUUAGAAGAGAAGGUUCAUACUAUUAUCAACAUACAUGAGGAUCACCCAUGUUGGUGAUUAAGAAAGGAUAUUUAUAACACU |  |  | 23.1 | 20.6
54 | AUAUAGCGAGGAUAUACAUGAGGAUCACCCAUGUGGUAGUAGAUACGGUAGGGCUAGUGUAGAAGGUGUUAUGA |  |  | 139 | 87.9
55 | UAAUGAUAAGCAGGAUAUACUACACAUGAGGAUCACCCAUGUGUGUGAUCCACUCUCGUAUGGUAGUAGAAGGGCUCAGAGUAC |  |  | 153 | 80.6
